Source: ChEMBL document CHEMBL1130128, “Antipsoriatic anthrones with modulated redox properties. 4. Synthesis and biological activity of novel 9,10-dihydro-1,8-dihydroxy-9-oxo-2-anthracenecarboxylic and -hydroxamic acids” (J Med Chem, 1997)
pIC50: −log10 of the molar value.

Assays:
[1] = test system: HaCaT; test: Cytotoxicity of LDH release in HaCaT cells; type: functional, Homo sapiens; parameters: unit: mU
Summary of the method: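 HaCaT cells treated with 2 μM test compound; plasma membrane damage measured as lactate dehydrogenase activity released into culture medium, in mU; N = 3; compared with vehicle control.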

[2] = Antioxidant activity, measuring Deoxyribose degradation (DD) as a measure of hydroxyl radical formation.
Summary of the method: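 Deoxyribose assay: 2-deoxy-D-ribose incubated with 75 μM test compound; hydroxyl-radical generation read as malondialdehyde release, expressed as μmol MDA/mmol deoxyribose; compared with control.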

[3] = test system: HaCaT; test: Antiproliferative activity (AA) against HaCaT keratinocytes.; type: functional, cell-based; conditions: Homo sapiens
[4] = target: T1, Arachidonate 5-lipoxygenase (Bos taurus, UniProt Q9BEG3); test: 5-LO inhibitory activity, measured by production of 5-hydroxyeicosatetraenoic acid (5-HETE) and leukotriene B4 (LTB4) in bovine polymorphonuclear leukocytes; type: functional, cell-based
T1 sequence (Q9BEG3 whole entry): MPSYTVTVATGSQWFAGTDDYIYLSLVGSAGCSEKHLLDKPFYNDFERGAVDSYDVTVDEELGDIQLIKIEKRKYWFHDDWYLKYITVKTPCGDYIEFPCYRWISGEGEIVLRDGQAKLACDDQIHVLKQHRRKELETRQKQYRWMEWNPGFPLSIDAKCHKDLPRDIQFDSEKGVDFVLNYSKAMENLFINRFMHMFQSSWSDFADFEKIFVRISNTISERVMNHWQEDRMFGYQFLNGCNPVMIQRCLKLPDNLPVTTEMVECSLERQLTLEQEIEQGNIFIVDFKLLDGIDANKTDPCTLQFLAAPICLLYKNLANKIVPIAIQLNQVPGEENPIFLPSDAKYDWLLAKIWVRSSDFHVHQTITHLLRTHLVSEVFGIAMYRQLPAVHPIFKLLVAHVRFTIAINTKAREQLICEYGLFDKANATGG

Compound | DD [2] [µmol/mmol] | pIC50 [4] | LDH [1] [MU] | pIC50 [3]
COC(=O)c1ccc(C(=O)c2ccc3c(c2O)C(=O)c2c(O)cccc2C3)cc1 |  | < 4.52 |  | 5.74
O=C(O)c1ccc(C(=O)c2ccc3c(c2O)C(=O)c2c(O)cccc2C3)cc1 | 1.34 | 5.70 |  | < 5.30
CC(C(=O)NO)c1ccc2c(c1O)C(=O)c1c(O)cccc1C2 (stereo unspecified) | 1.3 |  |  | 5.70
O=C(NO)c1ccc(Cc2ccc3c(c2O)C(=O)c2c(O)cccc2C3)cc1 |  | 5.30 |  | 5.96
CC(C)C(C(=O)NO)c1ccc2c(c1O)C(=O)c1c(O)cccc1C2 (stereo unspecified) | 1.66 | 5.22 | 192 | 5.82
COC(=O)Cc1ccc2c(c1O)C(=O)c1c(O)cccc1C2 |  | < 4.52 |  | 6.30
CN(O)C(=O)Cc1ccc2c(c1O)C(=O)c1c(O)cccc1C2 | 1.67 | 6.00 | 150 | 6.10
COC(=O)CCCCCc1ccc2c(c1O)C(=O)c1c(O)cccc1C2 |  | < 4.52 | 142 | 5.80
COC(=O)C(Cc1ccccc1)c1ccc2c(c1O)C(=O)c1c(O)cccc1C2 (stereo unspecified) | < 0.15 | < 4.52 |  | 5.74
CC(C)C(C(=O)N(C)O)c1ccc2c(c1O)C(=O)c1c(O)cccc1C2 (stereo unspecified) | 0.86 | 5.30 | 135 | 5.82
O=C(O)CCCCc1ccc2c(c1O)C(=O)c1c(O)cccc1C2 | 2.62 | 4.89 |  | < 5.30
O=C1c2c(O)cccc2Cc2ccc(C(Cc3ccccc3)C(=O)NO)c(O)c21 (stereo unspecified) | 1.04 | 5.40 |  | 5.82
CCCCOc1ccc(CC(=O)NO)cc1 [BUFEXAMAC] |  | 4.46 | 135 | < 5.30
O=C1c2c(O)cccc2Cc2ccc(C(CCc3ccccc3)C(=O)O)c(O)c21 (stereo unspecified) | 2.47 | 5.70 | 142 | < 5.30
COC(=O)CCc1ccc2c(c1O)C(=O)c1c(O)cccc1C2 |  | < 4.52 |  | 6.10
O=C(CCc1ccc2c(c1O)C(=O)c1c(O)cccc1C2)NO | 1.67 | 5.40 |  | 5.89
O=C(Cc1ccc2c(c1O)C(=O)c1c(O)cccc1C2)NO | 1.89 | 5.22 |  | 5.74
O=C(CCCc1ccc2c(c1O)C(=O)c1c(O)cccc1C2)NO | 1.46 | 5.52 |  | 5.82
O=C1c2c(O)cccc2Cc2cccc(O)c21 [ANTHRALIN] | 2.89 |  | 294 | 6.22
COC(=O)c1ccc(Cc2ccc3c(c2O)C(=O)c2c(O)cccc2C3)cc1 | < 0.15 | < 4.52 |  | 

Now from value to compound, other results behind:

DD [2] [µmol/mmol] | pIC50 [4] | Compound | LDH [1] [MU] | pIC50 [3]
0.92 |  | CN(O)C(=O)CCc1ccc2c(c1O)C(=O)c1c(O)cccc1C2 | 135 | 
0.28 | < 4.52 | COC(=O)C(CCc1ccccc1)c1ccc2c(c1O)C(=O)c1c(O)cccc1C2 (stereo unspecified) | 142 | 5.89
2.67 | 4.72 | O=C(O)CCc1ccc2c(c1O)C(=O)c1c(O)cccc1C2 |  | < 5.30
2.29 | 5.00 | O=C(O)CCCCCc1ccc2c(c1O)C(=O)c1c(O)cccc1C2 |  | < 5.30
1.36 |  | CN(O)C(=O)CCCCc1ccc2c(c1O)C(=O)c1c(O)cccc1C2 | 124 | 
0.54 | < 4.52 | COC(=O)C(c1ccc2c(c1O)C(=O)c1c(O)cccc1C2)C(C)C (stereo unspecified) |  | 5.82
3.25 |  | O=C1c2c(O)cccc2Cc2ccc(C(Cc3ccccc3)C(=O)O)c(O)c21 (stereo unspecified) |  | < 5.30
0.62 | < 4.52 | COC(=O)CCCCc1ccc2c(c1O)C(=O)c1c(O)cccc1C2 | 146 | 5.74
 | 6.40 | CN(O)C(=O)CCCCCc1ccc2c(c1O)C(=O)c1c(O)cccc1C2 |  | 6.15
 | < 4.52 | COC(=O)C(C)c1ccc2c(c1O)C(=O)c1c(O)cccc1C2 (stereo unspecified) |  | 6.10
0.92 | 5.40 | CN(O)C(=O)c1ccc(C(=O)c2ccc3c(c2O)C(=O)c2c(O)cccc2C3)cc1 |  | 5.74
3.58 |  | CC(C)C(C(=O)O)c1ccc2c(c1O)C(=O)c1c(O)cccc1C2 (stereo unspecified) | 128 | < 5.30
< 0.15 |  | O=C(O)c1ccc(Cc2ccc3c(c2O)C(=O)c2c(O)cccc2C3)cc1 |  | 
1.68 | 5.30 | CN(O)C(=O)C(Cc1ccccc1)c1ccc2c(c1O)C(=O)c1c(O)cccc1C2 (stereo unspecified) |  | 6.05
1.5 |  | CN(O)C(=O)CCCc1ccc2c(c1O)C(=O)c1c(O)cccc1C2 | 181 | 
3.74 | 4.66 | O=C(O)Cc1ccc2c(c1O)C(=O)c1c(O)cccc1C2 |  | < 5.30
1.38 | 5.70 | O=C(CCCCc1ccc2c(c1O)C(=O)c1c(O)cccc1C2)NO | 135 | 5.70
2.61 | 4.74 | O=C(O)CCCc1ccc2c(c1O)C(=O)c1c(O)cccc1C2 |  | < 5.30
1.57 | 5.22 | CC(C(=O)N(C)O)c1ccc2c(c1O)C(=O)c1c(O)cccc1C2 (stereo unspecified) | 142 | 5.82
0.33 | < 4.52 | COC(=O)CCCc1ccc2c(c1O)C(=O)c1c(O)cccc1C2 |  | 5.96
 | 4.77 | CC(C(=O)O)c1ccc2c(c1O)C(=O)c1c(O)cccc1C2 (stereo unspecified) |  | < 5.30
